Laboratory results from PubChem BioAssay.
Calls of active or inactive are those of the source.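 The calls were made as follows, unless noted: active = fluorescence slope after compound addition differing from the mean of all tested samples at 99.7% confidence, mostly higher but some lower; inactive = the rest.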

How the values were obtained:
[1] = inhibitors of TNFa-induced NFkB p65 translocation, primary screen, imaging, HUVEC, MLSMR starter and 10KST1 sets (AID 438;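 active = inhibition above 20% together with a positive visual image hit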;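 also: compound added about 3h40 before a 20 min TNFalpha stimulation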;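 as to inhibition: signal is the nuclear over cytoplasmic p65 intensity ratio per well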); settings: HUVEC TNFa-induced p65 nuclear translocation; cell count: measured here: nuclei count (cytotoxicity indicator), at 2.08 µM; inhibition: at 2 µM, stronger effect = higher value, 0% TNFa-plus-vehicle, 100% no-TNFa wells
[2] = reduction of polyQ htt aggregates in cells – imaging, exon1htt(103Q)mCFP cells, high-content imaging, primary screen (AID 483;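 active = visual image review flags a hit and inhibition of aggregation exceeds 20%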;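 also: compound exposure lasted 3 days before fixation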;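 as to nuclei count: percent of the per-plate median nuclei count of sample wells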); settings: exon1htt(103Q)mCFP cell line, aggregate imaging, at 2 µM; inhibition of aggregation: stronger effect = higher value; nuclei count: measured here: cell count, toxicity
[3] = endothelial E-selectin expression blockers – imaging, HUVEC, immunofluorescence, MLSMR starter and 10KST1 sets, primary screen (AID 487;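 active = visually confirmed hit in the image check and inhibition above 20%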;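 as to inhibition: signal is fraction of cell area covered by stained E-selectin grains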;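 as to nuclei count: 100% = median nuclei count of all wells on the same plate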); settings: HUVEC TNFalpha-induced E-selectin immunofluorescence imaging, at 2 µM; inhibition: stronger effect = higher value; nuclei count: measured here: cell number, toxicity
[4] = target: Voltage-gated potassium channel subunit beta-2 (Rattus norvegicus) (UniProt P62483); test: inhibitors of rat Kvbeta2 reductase activity – biochemical, NADPH fluorescence, primary screen (AID 622;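 active = fluorescence slope higher than the sample average by over 3 SD, cut at about -0.22 in these data, passing the limit was not always enough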;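 also: slope of raw intensity against log time taken from 70 to 1610 s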); settings: recombinant KvBeta, 4-cyanobenzaldehyde reduction, at 10 µM, stronger effect = higher value
Voltage-gated potassium channel subunit beta-2 (Rattus norvegicus), sequence (P62483 whole entry, looked up): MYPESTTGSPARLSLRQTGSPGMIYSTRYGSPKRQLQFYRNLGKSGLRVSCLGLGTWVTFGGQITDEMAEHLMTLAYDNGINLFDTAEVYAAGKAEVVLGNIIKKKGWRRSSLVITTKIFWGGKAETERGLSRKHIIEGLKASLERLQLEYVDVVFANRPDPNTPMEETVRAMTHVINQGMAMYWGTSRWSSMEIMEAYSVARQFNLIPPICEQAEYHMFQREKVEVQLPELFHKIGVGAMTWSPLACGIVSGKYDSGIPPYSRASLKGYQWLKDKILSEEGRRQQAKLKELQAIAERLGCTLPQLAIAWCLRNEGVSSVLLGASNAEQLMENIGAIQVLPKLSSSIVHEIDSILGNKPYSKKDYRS

[5] = target: Voltage-gated potassium channel subunit beta-2 (Rattus norvegicus) (UniProt P62483); test: enhancers of rat Kvbeta2 NADPH turnover – biochemical, NADPH fluorescence, primary screen (AID 623;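 active = NADPH fluorescence slope more negative than the mean of all samples by about 3 SD, 99.7% confidence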;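 also: fluorescence intensity change per second fitted from 20 to 320 s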); settings: Recombinant KvBeta, NADPH fluorescence decrease slope, 10 min; at 10 µM; stronger effect = lower value
[6] = target: Muscarinic acetylcholine receptor M4 (Homo sapiens) (UniProt P08173); test: M4-linked GIRK flux change, two-sided – cell-based, HEK293 M4/GIRK, thallium flux, BTC-AM, M4 allosteric agonist project, primary screen (AID 625); settings: at 10 µM, actives lie on both sides;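 also: thallium influx through GIRK channels coupled to M4 in HEK293 cells with BTC-AM dye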
Muscarinic acetylcholine receptor M4 (Homo sapiens), sequence (P08173 whole entry, looked up): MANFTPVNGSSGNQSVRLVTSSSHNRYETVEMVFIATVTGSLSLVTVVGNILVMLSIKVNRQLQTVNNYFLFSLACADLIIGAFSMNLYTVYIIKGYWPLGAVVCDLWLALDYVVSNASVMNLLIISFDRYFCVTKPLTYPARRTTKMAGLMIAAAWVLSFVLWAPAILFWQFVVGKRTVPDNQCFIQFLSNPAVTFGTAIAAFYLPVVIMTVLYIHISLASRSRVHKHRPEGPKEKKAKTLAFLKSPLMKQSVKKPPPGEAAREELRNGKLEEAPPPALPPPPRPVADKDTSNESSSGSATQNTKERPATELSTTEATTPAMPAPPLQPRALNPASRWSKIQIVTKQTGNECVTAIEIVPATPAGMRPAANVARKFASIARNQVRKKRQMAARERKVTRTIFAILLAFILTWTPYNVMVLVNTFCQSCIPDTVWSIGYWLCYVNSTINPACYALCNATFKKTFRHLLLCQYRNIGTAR
How it was run: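 assay system = HEK293 cells with M4 receptor and GIRK channels | medium = pH 7.3 thallium assay buffer | doses = 10 µM final, single point | timing = cells overnight at 37 °C, BTC-AM loading 1 h, reads 2 min total | signal = BTC-AM fluorescence, 1 Hz kinetic reads | read-out = post-addition slope, 15–24 s, of baseline-normalized fluorescence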

[7] = blockers of RIG-like receptor reporter activation – cell-based, Sendai virus stimulus, luciferase, 10K MLSCN set, TLR/RLR signaling modifier project, primary screen (AID 602276;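 active = inhibition at or above 50% at 10 µM; inactive = inhibition below 50%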;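 also: firefly luciferase from ISG56 promoter only with Renilla not read in this screen; 0% = Sendai virus plus DMSO and 100% = medium plus DMSO without virus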); settings: HEK293 RL24 IRF3 luciferase reporter, at 10 µM, stronger effect = higher value
[8] = TLR3 IRF3 reporter activation blockers – cell-based, poly I:C stimulus, luciferase, 10K MLSCN set, primary screen (AID 602277;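 active = inhibition of the reporter signal at or above 50%; inactive = inhibition below 50%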); settings: HEK293-TLR3 RL24 IRF3 luciferase reporter, at 10 µM, stronger effect = higher value

SMILES	cell count [1]	inhibition [1]	inhibition of aggregation [2]	nuclei count [2] [%]	inhibition [3]	nuclei count [3] [%]	fluorescence slope [4]	NADPH fluorescence slope [5]	fluorescence slope [6]	inhibition [7]	inhibition [8]
Cc1cc(-c2ccccc2)c2c3c(cn2n1)c(=O)n(C)c(=O)n3C	386	2% (inactive)	-0.2% (inactive)	116	-14.4% (inactive)	86.7	-0.59 (inactive)	-1.7e-06 (inactive)	0.00111 (inactive)	17.8% (inactive)	27.8% (inactive)
CN(CC(O)COCc1cccs1)C1CCCCC1 (stereo not drawn)	305	10.6% (inactive)	1.5% (inactive)	95.2	-5.5% (inactive)	105	-0.448 (inactive)	-4.5e-05 (inactive)	0.00729 (inactive)	11.7% (inactive)	17.5% (inactive)
NC(=O)c1c(NC(=O)CSc2nnc(-c3ccco3)n2-c2ccccc2)sc2c1CCC2	577	-15.4% (inactive)	-3.6% (inactive)	115	50.4% (inactive)	132	-0.525 (inactive)	0.00013 (inactive)	0.00489 (inactive)	30.1% (inactive)	32.9% (inactive)
CCn1c(CC(=O)Nc2cccc(OC)c2)nnc1SCC(=O)Nc1nccs1	835	4.3% (inactive)	8.8% (inactive)	103	-129% (inactive)	112	-0.545 (inactive)	-3.8e-05 (inactive)	0.00415 (inactive)	4.04% (inactive)	21.5% (inactive)
COc1ccccc1-c1c(C)nn2c(N3CCC4(CC3)OCCO4)cc(C)nc12	540	-2.1% (inactive)	-9.7% (inactive)	91.2	-42.2% (inactive)	111	-0.545 (inactive)	-4.6e-05 (inactive)	0.00547 (inactive)	13.5% (inactive)	12.2% (inactive)
CN(C(=O)c1c(Cl)nc2sccn12)C1CCCCC1	456	9.8% (inactive)	-13.5% (inactive)	104	-498% (inactive)	162	-0.464 (inactive)	-5.9e-05 (inactive)	0.00592 (inactive)	10.8% (inactive)	6.58% (inactive)
CCOC(=O)C1CCCN(C(=O)CNS(=O)(=O)c2ccc(Br)s2)C1 (stereo not drawn)	232	3.3% (inactive)	-8.6% (inactive)	108	-33.6% (inactive)	113	-0.437 (inactive)	-5.6e-05 (inactive)	0.00599 (inactive)	11.6% (inactive)	8.54% (inactive)
COc1cccc(Nc2c(F)c(F)c(F)c(F)c2C(=O)O)c1	246	-4% (inactive)	9.3% (inactive)	77.5	-11.9% (inactive)	96.6	-0.587 (inactive)	-3.3e-05 (inactive)	0.00658 (inactive)	10.2% (inactive)	11.4% (inactive)
CC1(C)Cc2noc(N)c2C(C)(C)N1OC(=O)c1cccs1	379	0% (inactive)	5.5% (inactive)	110	-80.4% (inactive)	129	-0.46 (inactive)	1.8e-05 (inactive)	0.00603 (inactive)	4.03% (inactive)	12.6% (inactive)
COc1cc2c(cc1OC)C(c1cc(OC)c(OC)c(OC)c1)NCC2 (stereo not drawn)	514	1.8% (inactive)	10.4% (inactive)	104	-28.8% (inactive)	102	-0.546 (inactive)	-2.1e-05 (inactive)	0.00597 (inactive)	15.4% (inactive)	20.5% (inactive)
CC(=O)c1c(C)[nH]c(C(=O)NCc2cccs2)c1C	471	2.9% (inactive)	15.8% (inactive)	116	-76.6% (inactive)	95.6	-0.561 (inactive)	-4.9e-05 (inactive)	0.00619 (inactive)	-3.69% (inactive)	-17.2% (inactive)
COc1cc(CC(=O)Nc2ncc(C)s2)cc(OC)c1OC	524	-6.7% (inactive)	20.3% (inactive)	78.3	-68.3% (inactive)	113	-0.501 (inactive)	7.8e-05 (inactive)	0.00592 (inactive)	19.3% (inactive)	18.5% (inactive)
Cc1nn(-c2ccccc2)c(C)c1C(=O)OCC(=O)c1c(N)n(CC(C)C)c(=O)n(C)c1=O	486	4.2% (inactive)	-2.5% (inactive)	78.8	-65.4% (inactive)	127	-0.504 (inactive)	0.000168 (inactive)	0.00552 (inactive)	4.86% (inactive)	-99.7% (inactive)
Cc1ccnc(NC(=O)Nc2ccc(F)cc2)c1	478	8.1% (inactive)	9.2% (inactive)	98.7	-266% (inactive)	126	-0.567 (inactive)	-9.3e-06 (inactive)	0.0057 (inactive)	-59.1% (inactive)	-110% (inactive)
CC1(C)Cc2c(sc3ncnc(N)c23)CO1	545	-14.9% (inactive)	5.4% (inactive)	114	-122% (inactive)	108	-0.384 (inactive)	-2.5e-05 (inactive)	0.00833 (inactive)	15.3% (inactive)	16.7% (inactive)
CCNC(=O)CC1C(=O)N(c2ccccc2)C(=O)N1Cc1ccc(OC)cc1 (stereo not drawn)	442	5.9% (inactive)	-1.6% (inactive)	69.1	-289% (inactive)	92.6	-0.567 (inactive)	2e-05 (inactive)	0.00553 (inactive)	14.5% (inactive)	21.8% (inactive)
Cc1cc(NC(=O)CSc2nnc(C3CC3)n2C)no1	296	1.1% (inactive)	15.4% (inactive)	96.8	-26.7% (inactive)	93.5	-0.55 (inactive)	-7.5e-05 (inactive)	0.00523 (inactive)	8.69% (inactive)	16.1% (inactive)
CCN1C(=O)/C(=C/N2CCc3ccccc32)SC1=S	382	1.8% (inactive)	-22.3% (inactive)	117	-1.2% (inactive)	100	-0.403 (inactive)	-2.8e-05 (inactive)	0.00654 (inactive)	-26.3% (inactive)	-99.1% (inactive)
COC(=O)CCN1CCC(C(N)=O)CC1	336	-6.3% (inactive)	-4.2% (inactive)	107	-132% (inactive)	129	-0.437 (inactive)	6.8e-05 (inactive)	0.00663 (inactive)	1.78% (inactive)	6.83% (inactive)
Cc1ccccc1NC(=O)c1ccc(NC(=O)c2ccco2)cc1	423	-1% (inactive)	10.9% (inactive)	116	-30.5% (inactive)	113	-0.462 (inactive)	-2.6e-05 (inactive)	0.00647 (inactive)	-7.81% (inactive)	-35.1% (inactive)
CN(C)S(=O)(=O)c1ccc(C(=O)Nc2ccccc2C(=O)O)cc1	487	-8.9% (inactive)	13.1% (inactive)	83	-1.2% (inactive)	78	-0.52 (inactive)	-3.3e-05 (inactive)	0.00545 (inactive)	2.15% (inactive)	46.7% (inactive)
Cc1ccc(C2CC(c3cccc(Br)c3)Nc3nnnn32)cc1 (stereo not drawn)	460	-10% (inactive)	-4.9% (inactive)	90.9	-1.3% (inactive)	79.9	-0.579 (inactive)	1.4e-05 (inactive)	0.00604 (inactive)	25.2% (inactive)	26% (inactive)
COC(=O)c1[nH]c2cccc(C)c2c1NC(=O)CN1CCCc2ccccc21	279	6.2% (inactive)	22.8% (inactive)	94	-47.3% (inactive)	100	-0.45 (inactive)	6.4e-05 (inactive)	0.00793 (inactive)	2.04% (inactive)	20% (inactive)
O=C(Nc1ncnc2sc3c(c12)CCCCC3)c1ccco1	260	-7% (inactive)	32.4% (active)	85.3	62.2% (inactive)	65.2	-0.542 (inactive)	-1.4e-05 (inactive)	0.0064 (inactive)	21.8% (inactive)	22.6% (inactive)
CS(=O)(=O)Nc1ccc(C(=O)NCc2ccc3c(c2)OCO3)cc1	409	-5.7% (inactive)	16.6% (inactive)	66.5	-42.6% (inactive)	108	-0.472 (inactive)	-1.7e-05 (inactive)	0.00561 (inactive)	9.26% (inactive)	4.21% (inactive)
COc1cc2[nH]c(=O)n(CCCCCC(=O)NCCCN3CCCC3=O)c(=O)c2cc1OC	703	-23.7% (inactive)	3.9% (inactive)	102	-42.1% (inactive)	124	-0.457 (inactive)	-7.1e-05 (inactive)	0.0052 (inactive)	13.3% (inactive)	22.1% (inactive)
Cc1ccc(-n2c(=O)[nH]c3c(C(N)=O)nc(CC(C)C)nc32)cc1	297	37.7% (active)	9.5% (inactive)	92.3	6.3% (inactive)	98.1	-0.536 (inactive)	-0.000117 (inactive)	0.00328 (inactive)	-2.4% (inactive)	8.27% (inactive)
Cc1ccc(S(=O)(=O)N(C)CC(=O)NC2CC(C)(C)NC(C)(C)C2)cc1	331	-6.6% (inactive)	6.2% (inactive)	98.6	1.9% (inactive)	89.8	-0.555 (inactive)	-1.8e-05 (inactive)	0.00697 (inactive)	11.7% (inactive)	22.6% (inactive)
